Test results as given in ChEMBL document CHEMBL5712071, “BET bromodomain protein inhibition is a therapeutic option for medulloblastoma” (Oncotarget, 2013).
Active and inactive are the calls of the source. The rule behind the calls is not given here.

Experiments:
HD-MB03 [1] = experiment: Anti-proliferative activity against human HD-MB03 cells assessed as reduction in cell viability incubated for 48 hrs by MTT assay; assay type: functional, cell-based; conditions: HD-MB03, 48 h
Procedure, shortened: (§1)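 Cells seeded in triplicate at 2 × 10^3 per well and allowed to adhere for 24h. JQ1 was given as serial dilutions in full medium, 1nM-6µM, from a 10 mM DMSO stock. Viability was read by MTT at each time point and IC50 derived from dose-response curves. Culture media were RPMI 1640/10% FCS for HD-MB3 (plus 1% NEAA), ONS-76, Daoy and UW-228, and EMEM/10% FCS for D-283 and D-341.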

HD-MB03 [2] = experiment: Anti-proliferative activity against human HD-MB03 cells assessed as reduction in cell viability incubated for 96 hrs by MTT assay; assay type: functional, cell-based; conditions: HD-MB03, 96 h; procedure, shortened: as §1
ONS-76 [3] = experiment: Anti-proliferative activity against human ONS-76 cells assessed as reduction in cell viability incubated for 72 hrs by MTT assay; assay type: functional, cell-based; conditions: ONS-76, 72 h; procedure, shortened: as §1
Daoy [4] = experiment: Anti-proliferative activity against human Daoy cells assessed as reduction in cell viability incubated for 72 hrs by MTT assay; assay type: functional, cell-based; procedure, shortened: as §1
UW228 [5] = experiment: Anti-proliferative activity against human UW228 cells assessed as reduction in cell viability incubated for 72 hrs by MTT assay; assay type: functional, cell-based; conditions: UW228, 72 h; procedure, shortened: as §1
D341 cell line [6] = experiment: Anti-proliferative activity against human D341 cells assessed as reduction in cell viability incubated for 120 hrs by MTT assay; assay type: functional, cell-based; conditions: D341, 120 h; procedure, shortened: as §1
D283 Med = experiment: Anti-proliferative activity against human D283 cells assessed as reduction in cell viability incubated for 48 hrs by MTT assay; assay type: functional, cell-based; procedure, shortened: as §1
UW228 [7] = experiment: Induction of apoptosis in human UW228 cells assessed as increase in population of cells in sub-G1 phase at 500 nM incubated for 72 hrs by ELISA; assay type: functional, cell-based
Procedure, shortened: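 Cell death ELISA on ONS-76 or UW-228 cells seeded 2 × 10^3 per well in triplicate and allowed 24h to adhere. Treated with 500 nM JQ1 or DMSO for 72h, then apoptotic cell death measured by Cell Death Detection ELISA per kit protocol. Experiments repeated at least 3 times.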

D341 cell line [8] = experiment: Induction of apoptosis in human D341 cells assessed as increase in population of cells in G1 phase at 500 nM incubated for 72 hrs by ELISA; assay type: functional, cell-based
Daoy [9] = experiment: Induction of apoptosis in human Daoy cells assessed as increase in population of cells in G1 phase at 500 nM incubated for 72 hrs by ELISA; assay type: functional, cell-based
D341 cell line [10] = experiment: Induction of apoptosis in human D341 cells assessed as increase in population of cells in sub-G1 phase at 500 nM incubated for 72 hrs by flow cytometry; assay type: functional, cell-based
Procedure, shortened: (§2)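 Cells were cultured with 500 nM JQ1 or DMSO control, trypsinised and washed 3 times in PBS. DNA was stained with propidium iodide for 15 min and DNA content analysed by flow cytometry to give G1 and sub-G1 fractions.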

D341 cell line [11] = experiment: Induction of apoptosis in human D341 cells assessed as increase in population of cells in G1 phase at 500 nM incubated for 72 hrs by flow cytometry; assay type: functional, cell-based; procedure, shortened: as §2
UW228 [12] = experiment: Induction of apoptosis in human UW228 cells assessed as increase in population of cells in G1 phase at 500 nM incubated for 72 hrs by flow cytometry; assay type: functional, cell-based
Daoy [13] = experiment: Induction of apoptosis in human Daoy cells assessed as increase in population of cells in G1 phase at 500 nM incubated for 72 hrs by flow cytometry; assay type: functional, cell-based; procedure, shortened: as §2
HD-MB03 [14] = experiment: Induction of apoptosis in human HD-MB03 cells assessed as increase in population of cells in G1 phase at 500 nM incubated for 72 hrs by flow cytometry; assay type: functional, cell-based; procedure, shortened: as §2
ONS-76 [15] = experiment: Induction of senescence in human ONS-76 cells assessed as increase in population of cells in G1 phase at 500 nM incubated for 72 hrs by fluorometric SA-beta-gal activity assay; assay type: functional, cell-based
Procedure, shortened: (§3)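 Senescence read as fluorometric SA-β-gal activity. Cells seeded 2 × 10^3 per well in triplicate and allowed 24h to adhere, then exposed to 500 nM JQ1 or DMSO control for 72h. Assayed per kit protocol. Experiments repeated at least 3 times.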

D341 cell line [16] = experiment: Induction of senescence in human D341 cells assessed as increase in population of cells in G1 phase at 500 nM incubated for 72 hrs by fluorometric SA-beta-gal activity assay; assay type: functional, cell-based; procedure, shortened: as §3
Daoy [17] = experiment: Antiproliferative activity against human Daoy cells at 500 nM incubated for 72 hrs by BrdU ELISA method; assay type: functional, cell-based
Procedure, shortened: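 Cells seeded in triplicate at 2 × 10^3 per well with 24h adherence, then treated with 500 nM JQ1 or DMSO control for 72h. Proliferation was measured by BrdU incorporation ELISA. Experiments were run independently at least 3 times.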

HD-MB03 [18] = experiment: Antitumor activity against human HD-MB03 cells xenografted in female athymic (nu/nu) mouse assessed as reduction in tumor volume at 50 mg/kg, ip measured form days 4 to 14 days relative to untreated control; assay type: functional, organism-based; conditions: time 4-14 day
Procedure, shortened: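 Female athymic nu/nu mice, 4 weeks old, received 2 × 10^7 HD-MB3 cells in Matrigel subcutaneously in the left flank. At 150–200 mm3 they were randomised, n=7 per group, to JQ1 50 mg/kg ip daily or vehicle for 28 days or until tumours exceeded 1000 mm3. Calipers were used, with volume = (breadth × length × height)/2. Time to 1000 mm3 was analysed by Kaplan-Meier.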

HD-MB03 [19] = experiment: Induction of apoptosis in female athymic (nu/nu) mouse xenografted with human HD-MB03 cells as increase in expression of cleaved caspase 3 in tumor at 50 mg/kg, ip administered at 0, 12, 24 and 36 hrs over 2-day course by immunohistochemistry; assay type: functional, organism-based
Procedure, shortened: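 Nu/nu mice bearing subcutaneous HD-MB3 tumours received JQ1 50 mg/kg ip or DMSO at 0, 12, 24 and 36 h and were killed 4 h after the last dose, 3 tumours per group. Formalin-fixed 5µm sections underwent pH 6.0 antigen retrieval for 20 min at 100°C, then cleaved caspase 3 immunostaining (1:200) with quantification of positive cells.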

[20] = biological target: Bromodomain-containing protein 4 (Homo sapiens) (UniProt O60885); conditions: ONS-76, dose 500.0 nM, time 24.0 hrs
[21] = biological target: Bromodomain-containing protein 4 (Homo sapiens) (UniProt O60885); conditions: UW228, dose 500.0 nM, time 72.0 hrs
[22] = biological target: Bromodomain-containing protein 4 (Homo sapiens) (UniProt O60885); conditions: D341 cell line, dose 500.0 nM, time 72.0 hrs
[23] = biological target: Bromodomain-containing protein 4 (Homo sapiens) (UniProt O60885); conditions: HD-MB03, dose 500.0 nM, time 6-24 hrs
[24] = biological target: Bromodomain-containing protein 4 (Homo sapiens) (UniProt O60885); conditions: HD-MB03, dose 500.0 nM, time 12.0 hrs

Structure (SMILES): Cc1sc2c(c1C)C(c1ccc(Cl)cc1)=N[C@@H](CC(=O)OC(C)(C)C)c1nnc(C)n1-2
- IC50 (HD-MB03 [1]): 364 nM
- IC50 (HD-MB03 [2]): 172 nM
- IC50 (ONS-76 [3]): 87 nM
- IC50 (Daoy [4]): > 1000 nM
- IC50 (UW228 [5]): > 1000 nM
- IC50 (D341 cell line [6]): 269 nM
- IC50 (D283 Med): > 1000 nM
- Activity (UW228 [7]): Active
- Activity (D341 cell line [8]): Active
- Activity (Daoy [9]): Active
- Activity (D341 cell line [10]): Active
- Activity (D341 cell line [11]): Active
- Activity (UW228 [12]): Active
- Activity (Daoy [13]): Active
- Activity (HD-MB03 [14]): Active
- Activity (ONS-76 [15]): Active
- Activity (D341 cell line [16]): Active
- Activity (Daoy [17]): Active
- Activity (HD-MB03 [18]): Active
- Activity (HD-MB03 [19]): Active
- inhibition [20]: Active
- inhibition [21]: Active
- inhibition [22]: Active
- inhibition [23]: Active
- inhibition [24]: Active
